Assay results: PMC10501872 (Acta Pharmaceutica Sinica. B, 2023)

Key:
[1] = test system: HEK-Blue hTLR2 cells; test: Cell toxicity assay; format: cell-based, human; settings: 24 h, CCK-8
In short: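 HEK-hTLR2 cells were seeded at 3 × 10^4 per well in DMEM with 10% FBS and left overnight at 37 °C. Graded concentrations of test compound were added for 24 h at 37 °C. CCK-8 was then added for 1–4 h at 37 °C and absorbance read at 450 nm.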

[2] = target: T1, TLR4 (Homo sapiens, UniProt O00206); test: Surface plasmon resonance, hTLR4; format: binding; settings: SPR
In short: (§1)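 For SPR chip coating, human TLR2 was expressed in insect H5 cells and diluted in PBS to 1 mg/mL. Commercial human TLR4 protein was diluted in PBS to 0.1 mg/mL.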
Target sequence in this assay (O00206 24-631 limits assumed): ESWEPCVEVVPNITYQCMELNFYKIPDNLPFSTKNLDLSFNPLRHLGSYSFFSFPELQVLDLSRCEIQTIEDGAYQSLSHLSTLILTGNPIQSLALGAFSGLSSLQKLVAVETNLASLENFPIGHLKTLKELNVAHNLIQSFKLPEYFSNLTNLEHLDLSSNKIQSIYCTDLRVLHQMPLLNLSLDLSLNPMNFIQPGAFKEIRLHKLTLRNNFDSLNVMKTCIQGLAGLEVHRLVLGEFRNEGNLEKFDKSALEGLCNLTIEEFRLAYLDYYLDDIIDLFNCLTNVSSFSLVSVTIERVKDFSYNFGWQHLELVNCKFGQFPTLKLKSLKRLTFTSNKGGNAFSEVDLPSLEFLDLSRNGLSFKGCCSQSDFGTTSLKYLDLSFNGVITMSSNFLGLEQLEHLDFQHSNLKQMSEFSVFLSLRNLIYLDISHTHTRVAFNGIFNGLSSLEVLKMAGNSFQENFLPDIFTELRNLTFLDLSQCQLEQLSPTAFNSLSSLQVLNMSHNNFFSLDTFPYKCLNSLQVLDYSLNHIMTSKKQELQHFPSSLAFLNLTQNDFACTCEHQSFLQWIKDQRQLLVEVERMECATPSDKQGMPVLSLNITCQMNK

[3] = test system: KM mice; test: Toxicity studies in vivo; parameters: species or system mouse; settings: 250 mg/kg oral on Day 1, 3 and 5; Day 7
In short: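 Male and female KM mice (6–8 weeks) were split into control and treated groups of 10 (half male). Test compound was given orally on Days 1, 3 and 5; controls received the same volume of solvent. Body weight was recorded daily. On Day 7, mice were killed and tissues taken for H&E pathology.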

[4] = test system: C57Bl/6 mice; test: Cecum ligation and puncture sepsis model; format: in vivo, mouse; settings: oral 5 and 25 mg/kg 1 h before CLP; serum and lung tissue, 8 h
In short: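 Male C57Bl/6 mice aged 6–8 weeks were used for polymicrobial sepsis by CLP. Test compound was given orally 1 h before surgery; sham-operated mice received the same volume of saline. Serum and lung tissue were taken 8 h after surgery for ELISA.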

[5] = test system: primary murine peritoneal macrophages; test: Nitric oxide; format: cell-based, mouse; settings: 10 μmol/L; Pam3CSK4 100 ng/mL, IFN-γ 40 ng/mL
In short: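 Thioglycolate-elicited peritoneal macrophages from 6–8-week C57BL/6 mice were seeded at 1 × 10^6 per well. Cells were exposed to IFN-γ (40 ng/mL) and Pam3CSK4 (100 ng/mL) with test compound for 48 h. Nitrite was read at 570 nm against a sodium nitrite standard curve.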

[6] = target: T2, TLR2 (Homo sapiens, UniProt O60603); test: QUANTI-blue SEAP assay, Pam3CSK4-stimulated HEK-Blue hTLR2 cells; format: cell-based
T2 sequence (O60603 21-784): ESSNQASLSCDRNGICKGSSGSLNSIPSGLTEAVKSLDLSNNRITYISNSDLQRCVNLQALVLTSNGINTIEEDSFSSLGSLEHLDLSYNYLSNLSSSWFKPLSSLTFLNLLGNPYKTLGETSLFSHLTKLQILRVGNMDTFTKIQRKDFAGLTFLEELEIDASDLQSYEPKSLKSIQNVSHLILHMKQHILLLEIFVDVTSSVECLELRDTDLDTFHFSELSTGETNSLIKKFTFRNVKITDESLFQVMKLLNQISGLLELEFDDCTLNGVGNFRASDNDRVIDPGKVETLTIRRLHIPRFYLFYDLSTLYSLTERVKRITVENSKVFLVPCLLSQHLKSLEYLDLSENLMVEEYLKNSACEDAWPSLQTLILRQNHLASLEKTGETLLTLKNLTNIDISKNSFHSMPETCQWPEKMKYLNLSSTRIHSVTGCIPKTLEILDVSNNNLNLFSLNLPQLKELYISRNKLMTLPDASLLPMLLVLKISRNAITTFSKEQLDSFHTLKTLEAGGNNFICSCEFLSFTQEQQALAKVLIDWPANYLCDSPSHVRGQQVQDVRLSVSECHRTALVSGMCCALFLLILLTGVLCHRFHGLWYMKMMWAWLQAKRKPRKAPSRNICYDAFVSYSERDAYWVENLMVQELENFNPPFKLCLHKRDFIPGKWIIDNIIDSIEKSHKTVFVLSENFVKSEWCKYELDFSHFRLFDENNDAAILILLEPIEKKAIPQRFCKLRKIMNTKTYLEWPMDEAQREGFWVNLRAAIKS
In short: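 HEK-Blue hTLR2 cells (4 × 10^4 per well) were grown 24 h at 37 °C, 5% CO2 in DMEM with 10% FBS, then given fresh medium. Graded test compound and Pam3CSK4 (100 ng/mL) were added for 24 h. Supernatant was mixed 1:1 with QUANTI-Blue, shaken in the dark, and OD620 read at 15–30 min.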

[7] = test system: C57Bl/6 mice; test: Carrageenan-induced paw edema model; format: in vivo, mouse; settings: at 4 h; for paw swelling (measured by volume): ip prior to carrageenan
In short: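 Male C57Bl/6 mice (6–8 weeks) were randomised into four groups of six. Saline, indomethacin (10 mg/kg ip) or test compound (5 mg/kg ip) was given 1 h before 50 μL 1% carrageenan was injected into the right hind plantar paw. Paw volume was read by plethysmometer at baseline and at 1, 4, 8 and 24 h. At 4 h, paws were weighed and homogenised in 0.5% HTAB phosphate buffer (pH 6.0); supernatant triplicates were assayed with 3,3′-dimethoxybenzidine/1% H2O2 for MPO.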

[8] = target: T2, TLR2; test: Competitive combination assay with Rhodamine-Pam3CSK4; format: cell-based; settings: 1 μmol/L, Rhodamine-Pam3CSK4 800 ng/mL, 4 h
In short: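 HEK-hTLR2 cells (3 × 10^4 per well) were seeded in DMEM with 10% FBS and left overnight. Medium was replaced with DMEM containing 800 ng/mL rhodamine-Pam3CSK4 and 1 μmol/L test compound for 4 h. After three PBS washes, nuclei were stained with DAPI for 5 min, cells were washed again and imaged by confocal microscopy.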

[9] = Water solubility; format: physicochemical
[10] = target: TLR2/6 (Homo sapiens, UniProt O60603); test: SEAP signaling induced by Pam2CSK4 in HEK-Blue hTLR2 cells; format: cell-based; settings: Pam2CSK4 100 ng/mL, 24 h
Chain of TLR2/6 (O60603 21-784): as above

[11] = test system: C57Bl/6 mice; test: DSS-induced colitis; format: in vivo, mouse; settings: for weight loss: oral administration, Day 8
In short: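 Colitis was induced with 3.5% DSS in drinking water for 5 days (not in controls), followed by normal water. From Day 2, test compound (5 or 25 mg/kg), dexamethasone (25 mg/kg) or vehicle was given orally. Body weight was recorded daily and mice were killed on Day 8. Colon was lysed in RIPA with protease/phosphatase inhibitors by sonication at 4 °C and spun at 12,000×g for 30 min. IL-6 and TNF-α were measured by ELISA on BCA-equalised protein.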

[12] = target: T1, TLR4; test: Cellular thermal shift assay, TLR4; format: binding; settings: 20 μmol/L, THP-1 cells
Target sequence in this assay (O00206 24-839): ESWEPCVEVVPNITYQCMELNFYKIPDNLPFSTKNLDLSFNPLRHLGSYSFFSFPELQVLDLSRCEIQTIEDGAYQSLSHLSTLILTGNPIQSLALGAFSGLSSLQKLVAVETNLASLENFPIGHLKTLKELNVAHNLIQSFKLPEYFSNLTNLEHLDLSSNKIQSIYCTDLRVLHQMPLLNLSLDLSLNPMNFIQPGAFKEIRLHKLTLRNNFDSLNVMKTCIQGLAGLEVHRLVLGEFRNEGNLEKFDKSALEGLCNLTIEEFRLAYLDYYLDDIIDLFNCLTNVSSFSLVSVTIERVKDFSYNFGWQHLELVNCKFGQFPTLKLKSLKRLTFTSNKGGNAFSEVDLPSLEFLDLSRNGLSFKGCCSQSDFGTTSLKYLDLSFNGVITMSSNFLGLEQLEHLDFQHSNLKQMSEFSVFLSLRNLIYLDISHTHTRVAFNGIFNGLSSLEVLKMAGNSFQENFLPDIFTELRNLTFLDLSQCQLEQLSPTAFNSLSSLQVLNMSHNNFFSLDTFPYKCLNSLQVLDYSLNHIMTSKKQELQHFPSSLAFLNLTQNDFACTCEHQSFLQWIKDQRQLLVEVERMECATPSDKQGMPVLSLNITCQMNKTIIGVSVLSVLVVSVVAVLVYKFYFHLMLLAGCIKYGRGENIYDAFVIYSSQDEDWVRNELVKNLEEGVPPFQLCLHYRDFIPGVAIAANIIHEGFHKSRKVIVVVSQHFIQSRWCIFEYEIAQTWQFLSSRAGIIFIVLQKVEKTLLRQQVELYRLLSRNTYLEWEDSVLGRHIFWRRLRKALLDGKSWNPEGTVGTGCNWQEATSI

[13] = test system: healthy human peripheral blood mononuclear cells (PBMCs); test: Cytokines ELISA, Pam3CSK4-treated PBMCs; format: cell-based; settings: 5 μmol/L, Pam3CSK4 100 ng/mL, 24 h
In short: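 Human PBMCs were seeded at 0.5 × 10^6 per well in RPMI 1640 with 10% FBS. Test compound plus Pam3CSK4 (100 ng/mL) was added for 24 h at 37 °C, 5% CO2. Supernatants were stored at −80 °C, then assayed by sandwich ELISA with recombinant cytokine standards, in triplicate.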

[14] = Pharmacokinetics in rat plasma; format: in vivo; settings: for AUC: rat plasma; for AUC / half-life: n = 5; for half-life: t1/2, rat plasma
[15] = test system: mouse primary peritoneal macrophage; test: Peritoneal macrophage phenotype assay; format: cell-based; settings: 10 μmol/L
In short: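 Peritoneal macrophages were plated at 1 × 10^6 per well in RPMI 1640 with 10% FBS and left overnight. Cells were treated for 24 h with medium, Pam3CSK4 (100 ng/mL) + IFN-γ (40 ng/mL), or LPS (100 ng/mL) + IFN-γ (40 ng/mL), each with test compound. Cells were trypsinised, stained 30 min for CD86 and CD11b, and analysed by flow cytometry.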

[16] = test system: TLR4; test: Cytokines ELISA, LPS-treated peritoneal macrophages and THP-1 cells; format: cell-based, human and murine; settings: LPS 100 ng/mL, 24 h
In short: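 Thioglycolate-elicited peritoneal macrophages from C57BL/6 mice were seeded at 0.5 × 10^6 per well in RPMI 1640 with 10% FBS. THP-1 cells (2.5 × 10^5 cells/mL) were differentiated with 100 nmol/L PMA for 24 h, washed and rested 24 h in fresh medium. Both cell types received LPS (100 ng/mL) plus graded test compound for 24 h at 37 °C. Supernatants were frozen at −80 °C and cytokines quantified by sandwich ELISA against recombinant standards, in triplicate.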

[17] = target: T2, TLR2; test: Cellular thermal shift assay, TLR2; format: binding; settings: 20 μmol/L, THP-1 cells, 45 to 53 °C, especially at 51 °C
[18] = test system: mouse primary BMDCs; test: BMDCs activation assay; format: cell-based; settings: 10 μmol/L
In short: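 BMDCs were generated from femur and tibia marrow of C57BL/6 mice and collected on day 7. They were seeded at 5 × 10^5 per well in RPMI 1640 with 10% FBS and left overnight. Cells then received Pam3CSK4 (300 ng/mL) or LPS (100 ng/mL) plus test compound for 24 h. Harvested cells were stained 30 min for CD86, CD80 and CD11c and read by flow cytometry.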

[19] = target: T2, TLR2; test: Surface plasmon resonance, hTLR2; format: binding
In short: as §1

Q: Which results are given for `COc1ccc2c(=O)oc3c(OC)cc(CC(O)CN(C)C)c4c(=O)oc1c2c34` (stereo not drawn) [SMU-Y6]?
A: cytotoxicity compared with Taspine [1]: reduced toxicity; binding signal to recombinant hTLR4 protein [2]: did not detect a binding signal; immediate toxicity [3]: did not seem to exhibit immediate toxicity; pathological analysis of heart, liver, spleen, lung and kidney [3]: no obvious organic damage; production of IL-6 in sepsis [4]: significantly reduced the production; production of TNF-α in sepsis [4]: significantly reduced the production; production of NO induced by Pam3CSK4 [5]: significantly reduced; IC50 [6]: 110 ± 40 nM; improvement of activity compared with Taspine ([6]; vs Taspine): 10 fold; activity of local myeloperoxidase (MPO) in paw tissue [7]: reversed; paw swelling (measured by volume) [7]: significantly reduced; fluorescence intensity of Rhodamine-Pam3CSK4 [8]: reduced the fluorescence intensity; water solubility relative to Taspine ([9]; vs Taspine): 20 times; SEAP signaling induced by Pam2CSK4 [10]: suppressed the SEAP signaling; weight loss [11]: reduced weight loss; IL-6 in local colonic tissue ([11]; oral, 5 and 25 mg/kg): reduced the production; TNF-α in local colonic tissue ([11]; oral, 5 and 25 mg/kg): reduced the production; thermal stabilization of TLR4 [12]: failed to induce the thermal stabilization; release of IL-1β [13]: completely inhibited; release of TNF-α [13]: completely inhibited; Cmax ([14]; ip): 208 ± 31.1 ng/mL; Tmax ([14]; ip): 0.25 ± 0.01 h; AUC ([14]; ip, AUC0‒t, intraperitoneal injection): 1790 ± 410 ng·h/mL; AUC ([14]; ip, AUC0‒∞, intraperitoneal injection): 2160 ± 600 ng·h/mL; half-life ([14]; ip, intraperitoneal injection): 9.16 ± 1.11 h; Cmax ([14]; po): 52.3 ± 5.83 ng/mL; Tmax ([14]; po): 3 ± 1 h; AUC ([14]; po, AUC0‒t, oral administration): 619 ± 84.2 ng·h/mL; AUC ([14]; po, AUC0‒∞, oral administration): 844 ± 184 ng·h/mL; half-life ([14]; po, oral administration): 11.5 ± 2.7 h; polarization induced by LPS and IFN-γ [15]: no effect; inhibitory activity with regards to TLR4 (TNF-α, IL-6) [16]: little or even no inhibitory activity; thermal stabilization of TLR2 protein [17]: higher thermal stabilization; LPS-induced activation of BMDCs [18]: failed to reverse; percentage of CD80+ CD86+ cells ([18]; Pam3CSK4, 16.6% without compound): 8.1%; Kd [19]: 180 nM; time to complete dissociation from TLR2 protein ([19]; SPR): 500 s

Q: With `CCOC(=O)C1=CCCC[C@H]1S(=O)(=O)Nc1ccc(F)cc1Cl` [TAK-242, reference compound] as the compound, how does the “binding signal to recombinant hTLR4 protein” value [2] read?
A: exhibited the ability to bind

Q: For `COc1ccc2c(=O)oc3c(OC)cc(CCN(C)C)c4c(=O)oc1c2c34` [Taspine, reference compound], which “water solubility” value [9] is on record?
A: poor water solubility

Q: With `C[C@@H]1C[C@H]2[C@@H]3CCC4=CC(=O)C=C[C@]4(C)[C@@]3(F)[C@@H](O)C[C@]2(C)[C@@]1(O)C(=O)CO` [dexamethasone, reference compound] as the compound, how does the weight loss [11] read?
A: reduced weight loss

Q: For `COc1ccc2c(c1)c(CC(=O)O)c(C)n2C(=O)c1ccc(Cl)cc1` [indomethacin, reference compound], which “activity of local myeloperoxidase (MPO) in paw tissue” value [7] is on record?
A: reversed

Q: And the “paw swelling (measured by volume)” value [7]?
A: significantly reduced
